Laboratory results: ChEMBL document CHEMBL3286131, “Design, synthesis and systematic evaluation of cytotoxic 3-heteroarylisoquinolinamines as topoisomerases inhibitors” (Eur J Med Chem, 2014)

What was measured:
HeLa [1] = experiment: Cell cycle arrest in human HeLa cells assessed as accumulation at sub-G0/G1 phase at 10 uM after 24 hrs using ethidium bromide staining by flow cytometry analysis relative to control; format: functional; conditions: in the assay text read “propidium iodide staining” for “ethidium bromide staining”
Summary of the method: (§1)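 HeLa cells exposed to graded compound concentrations for 24 h, harvested by centrifugation, PBS-washed twice, fixed overnight on ice in 70% ethanol. Stained with 10 μg/mL propidium iodide plus 0.5 mg/mL RNase and 0.1% Triton X-100 in PBS, 30 min at 37 °C in the dark. Flow cytometry gates: sub-G0/G1, G0/G1, S, G2/M.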

HeLa [2] = experiment: Cell cycle arrest in human HeLa cells assessed as accumulation at sub-G0/G1 phase at 25 uM after 24 hrs using […] by flow cytometry analysis relative to control; format: functional; summary of the method: as §1
HeLa [3] = experiment: Cell cycle arrest in human HeLa cells assessed as accumulation at G2/M phase phase at 25 uM after 24 hrs using […] by flow cytometry analysis relative to control; format: functional; summary of the method: as §1
DU-145 = experiment: Cytotoxicity against human DU145 cells after 2 days; format: functional, cell-based
Summary of the method: (§2)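 Cells seeded at 2-4 × 10^4 per well in medium with 10% FBS and incubated overnight at 37 °C, 5% CO2. Graded compound concentrations added on day 2. CCK-8 reagent added on day 4 for a further 4 h, absorbance read at 450 nm. IC50 from a four-parameter logistic fit; mean ± S.D. of three experiments run in triplicate.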

[4] = Cytotoxicity against human MCF10A cells after 2 days; format: cell-based, MCF-10A; summary of the method: as §2
T47D = experiment: Cytotoxicity against human T47D cells after 2 days; format: functional, cell-based; summary of the method: as §2
HeLa [5] = experiment: Cell cycle arrest in human HeLa cells assessed as accumulation at G0/G1 phase phase at 50 uM after 24 hrs using […] by flow cytometry analysis relative to control; format: functional; summary of the method: as §1
HeLa [6] = experiment: Cell cycle arrest in human HeLa cells assessed as accumulation at sub-G0/G1 phase at 50 uM after 24 hrs using […] by flow cytometry analysis relative to control; format: functional; summary of the method: as §1
HeLa [7] = experiment: Cell cycle arrest in human HeLa cells assessed as accumulation at G0/G1 phase phase at 5 uM after 24 hrs using ethidium bromide staining by flow cytometry analysis relative to control; format: functional; conditions: in the assay text read “propidium iodide staining” for “ethidium bromide staining”; summary of the method: as §1
HeLa [8] = experiment: Cell cycle arrest in human HeLa cells assessed as accumulation at S phase phase at 10 uM after 24 hrs using ethidium bromide staining by flow cytometry analysis relative to control; format: functional; conditions: in the assay text read “propidium iodide staining” for “ethidium bromide staining”; summary of the method: as §1
HeLa [9] = experiment: Cell cycle arrest in human HeLa cells assessed as accumulation at G2/M phase phase at 10 uM after 24 hrs using ethidium bromide staining by flow cytometry analysis relative to control; format: functional; conditions: in the assay text read “propidium iodide staining” for “ethidium bromide staining”; summary of the method: as §1
HeLa [10] = experiment: Cell cycle arrest in human HeLa cells assessed as accumulation at G0/G1 phase phase at 10 uM after 24 hrs using ethidium bromide staining by flow cytometry analysis relative to control; format: functional; conditions: in the assay text read “propidium iodide staining” for “ethidium bromide staining”; summary of the method: as §1
HeLa [11] = experiment: Cell cycle arrest in human HeLa cells assessed as accumulation at G0/G1 phase phase at 25 uM after 24 hrs using […] by flow cytometry analysis relative to control; format: functional; summary of the method: as §1
HeLa [12] = experiment: Cell cycle arrest in human HeLa cells assessed as accumulation at G2/M phase phase at 5 uM after 24 hrs using ethidium bromide staining by flow cytometry analysis relative to control; format: functional; conditions: in the assay text read “propidium iodide staining” for “ethidium bromide staining”; summary of the method: as §1
HeLa [13] = experiment: Cell cycle arrest in human HeLa cells assessed as accumulation at S phase phase at 25 uM after 24 hrs using […] by flow cytometry analysis relative to control; format: functional; summary of the method: as §1
HeLa [14] = experiment: Cell cycle arrest in human HeLa cells assessed as accumulation at G2/M phase phase at 50 uM after 24 hrs using […] by flow cytometry analysis relative to control; format: functional; summary of the method: as §1
HeLa [15] = experiment: Cell cycle arrest in human HeLa cells assessed as accumulation at S phase phase at 50 uM after 24 hrs using […] by flow cytometry analysis relative to control; format: functional; summary of the method: as §1
HeLa [16] = experiment: Cell cycle arrest in human HeLa cells assessed as accumulation at S phase phase at 5 uM after 24 hrs using ethidium bromide staining by flow cytometry analysis relative to control; format: functional; conditions: in the assay text read “propidium iodide staining” for “ethidium bromide staining”; summary of the method: as §1
[17] = Cytotoxicity against human HCT15 cells after 2 days; format: functional, cell-based, HCT-15; summary of the method: as §2

Row | SMILES | Activity (HeLa [1]) [%] | Activity (HeLa [2]) [%] | Activity (HeLa [3]) [%] | IC50 (DU-145; du-145) [µM] | IC50 ([4]; mcf-10a) [µM] | Activity (HeLa [5]) [%] | Activity (HeLa [6]) [%] | Activity (HeLa [7]) [%] | Activity (HeLa [8]) [%] | Activity (HeLa [9]) [%] | Activity (HeLa [10]) [%] | Activity (HeLa [11]) [%] | Activity (HeLa [12]) [%] | Activity (HeLa [13]) [%] | Activity (HeLa [14]) [%] | Activity (HeLa [15]) [%] | Activity (HeLa [16]) [%] | IC50 (T47D; t47d) [µM] | IC50 ([17]; hct-15) [µM] | IC50 (DU-145; Homo sapiens, DU-145, 48 h) [µM] | other results
1 | Cc1ccc2c(N3CCNCC3)nc(-c3cccs3)cc2c1.Cl | 86.88 | 96.03 | 0.27 | 11.7 | 8.18 | 0.57 | 98.87 | 59.04 | 1.6 | 0.58 | 6.13 | 1.64 | 12.75 | 0.67 | 0 | 0.17 | 13.49 |  |  |  | IC50 (T47D; Homo sapiens, T47D, 48 h): 7.57 µM; IC50 ([17]; Homo sapiens, HCT-15, 48 h): 0.94 µM
2 | Cl.Nc1nc(-c2cccs2)cc2ccccc12 | 6.6 | 5.22 | 11.42 |  |  | 52.6 | 6.54 | 63.67 | 9.55 | 13.67 | 64.43 | 56.01 | 16.08 | 13.82 | 22.37 | 10.09 | 7.76 | 17.5 | 24.4 |  | 
3 | Cl.c1csc(-c2cc3ccccc3c(N3CCNCC3)n2)c1 | 3.57 | 85.1 | 1.23 | 8.25 | 18.1 | 0.18 | 99.58 | 60.31 | 7.13 | 15.05 | 67.99 | 7.25 | 16.24 | 1.85 | 0.02 | 0.04 | 12.7 | 4.51 | 5.45 |  | 
4 | CCN1CCN(c2nc(-c3cccs3)cc3cc(C)ccc23)CC1 | 2.63 | 3.17 | 13.75 |  | 33.9 | 2.37 | 96.49 | 65.61 | 13.41 | 18.01 | 58.48 | 63.92 | 17.4 | 13.57 | 0.22 | 0.47 | 9.77 | 8.45 |  | 17.2 | IC50 ([17]; Homo sapiens, HCT-15, 48 h): 2.41 µM
5 | CCN1CCN(c2nc(-c3cccs3)cc3ccccc23)CC1.Cl | 2.59 | 2.67 | 15.75 |  | 23.8 | 31.74 | 54.68 | 68.51 | 12.88 | 20 | 57.14 | 54.43 | 15.9 | 18.42 | 3.46 | 6.9 | 9.99 | 8.08 | 9.29 | 46.6 | 
6 | Cc1ccc2c(N3CCNCC3)nc(-c3cccs3)cc2c1 | 92.31 | 96 | 0.22 |  |  | 1.4 | 97.06 | 62.69 | 0.64 | 0.23 | 3.24 | 1.89 | 11.58 | 0.5 | 0.04 | 0.35 | 11.25 | 8.74 | 1.31 | 8.31 | IC50 ([4]; Homo sapiens, MCF-10A, 48 h): 7.25 µM
7 | CCN1CCN(c2nc(-c3cccs3)cc3ccccc23)CC1 | 2.08 | 3.77 | 19.68 | > 50 | 49 | 71.23 | 3.97 | 65.03 | 9.46 | 17.28 | 66.35 | 55.62 | 14.89 | 13.4 | 11.7 | 7.96 | 10.47 | 17.4 |  |  | IC50 ([17]; Homo sapiens, HCT-15, 48 h): 7.42 µM
8 | Nc1nc(-c2cccs2)cc2ccccc12 | 17.43 | 18.03 | 47.68 |  |  | 5.04 | 13.66 | 44.93 | 8.2 | 41.79 | 21.33 | 11.6 | 28.48 | 11.29 | 59.85 | 9.56 | 9.04 | 7.93 | 1.2 | > 50 | IC50 ([4]; Homo sapiens, MCF-10A, 48 h): > 50 µM
